Measurements published in the array DNA melting data of Ke et al. (doi:10.1101/2024.01.08.574731).

Columns and labels:
[1] = melting temperature; fluorescence melt of hairpins on a sequencing array, two-state fit, raised by 9.35 °C to match UV melts; conditions: sodium 0.088 M
Summary of the method: (§1)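 Melting temperature and folding enthalpy were obtained by bootstrapped two-state fitting. Fits used Cy3 fluorescence of library hairpins with annealed Cy3 and quencher oligos on a sequenced MiSeq flow cell, imaged in 50 mM Na-HEPES pH 8.0, 25 mM NaCl in 2.5 °C steps up to 60 °C and normalised to pre-quench Cy3 and control constructs. Four replicates were combined by inverse-variance weighting, and fitted temperatures were raised by 9.35 °C to match UV melts.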

[2] = folding enthalpy; higher = less favourable; fluorescence melt of hairpins on a sequencing array, two-state fit; conditions: sodium 0.088 M
Summary of the method: as §1

Sequence	Tm [1]	folding enthalpy [2]
GGGCTACGAAAGTAACCC (((.(((....))).)))	52 °C	-153 kJ/mol
GGTGTGCGAAAGCATACC (((.(((....))).)))	63.6 °C	-161 kJ/mol
GCTGTTCGAAAGAATAGC (((.(((....))).)))	53.2 °C	-188 kJ/mol
GCGAAAACTCGC ((((....))))	41.7 °C	-54.9 kJ/mol
GTATCCGAAAGGAGGTAC ((((((....)))..)))	28.5 °C	-43.3 kJ/mol
ACCCTGAAAAGGGT (((((....)))))	53.2 °C	-80.5 kJ/mol
GCTTCGGGAAACTGAGGC ((.((.(....).)).))	36.5 °C	-120 kJ/mol
GATCAGTAACCTGATC ((((((....))))))	47.4 °C	-116 kJ/mol
GATCAAATGTTTGATC ((((((....))))))	45.1 °C	-145 kJ/mol
GCGCCAGGAAACTGGTGC ((.((((....)))).))	65 °C	-128 kJ/mol
GCCTAAGGAAACTTAGAC (.(((((....))))).)	27.8 °C	-82.8 kJ/mol
GATCCAATCCTGGATC ((((((....))))))	49.2 °C	-158 kJ/mol
GATCGGTCCCCGATC ((((((...))))))	57.4 °C	-187 kJ/mol
GGAGGCGGAAACGCTTCC (((.(((....))).)))	55.2 °C	-154 kJ/mol
GAGGCGGGAAACCGCCCC (.(((((....))))).)	46.4 °C	-29.7 kJ/mol
CGTGGTCGGAAACGAACG (((..(((....))))))	30.5 °C	-68.2 kJ/mol
GATGCACGAAAGTGATC (((.(((....))))))	36.6 °C	-56.9 kJ/mol
GATCGTTTATACGATC ((((((....))))))	57.5 °C	-162 kJ/mol
GGATCCGAAAGGATGTCC ((((((....)))..)))	35.2 °C	-52.4 kJ/mol
GTCACTGGAAACAGTGGC (.(((((....))))).)	53.7 °C	-171 kJ/mol
GCGAACGAAAGTTGACGC ((((((....)))..)))	44.1 °C	-96.3 kJ/mol
GTGACCGAAAGGTGCAC ((((((....))).)))	49.4 °C	-83.3 kJ/mol
GACGGCGAAAGCCAGGTC ((((((....)))..)))	46.6 °C	-68.9 kJ/mol

Sequence	Tm [1]	folding enthalpy [2]
GTAGTCGAAAGACGATAC ((((((....)))..)))	35.6 °C	-54.3 kJ/mol
GGCAGAACGAAAGTTGCC (((..(((....))))))	50.9 °C	-114 kJ/mol
GGATACGGAAACGTATCC (((((((....)))))))	64.2 °C	-171 kJ/mol
GATCATTGGAATGATC ((((((....))))))	46.5 °C	-151 kJ/mol
GGTTAAGAAATTAACC ((((((....))))))	43.5 °C	-99.7 kJ/mol
GGAGTCGAAAGACATTCC ((((((....)))..)))	27.9 °C	-53.1 kJ/mol
CGTCCGGAAACGGAAACG ((((((....)))..)))	40.5 °C	-87.6 kJ/mol
GGCATACGAAAGTAGCC (((.(((....))))))	52.7 °C	-102 kJ/mol
GAAGCCCGAAAGGGGTTC (((.(((....))).)))	67.7 °C	-154 kJ/mol
GCGGTCGGCCGC ((((....))))	60.1 °C	-101 kJ/mol
GGTGACGAAAGTCAGACC ((((((....)))..)))	44.6 °C	-61 kJ/mol
GGCCCAGGAAACTGGGTC (.(((((....))))).)	59.8 °C	-144 kJ/mol
GGACTCCGAAAGGAATCC (((.(((....))).)))	47.3 °C	-128 kJ/mol
GATCACGTGCGTGATC ((((((....))))))	59.7 °C	-189 kJ/mol
GAGCCCGGAAACGAGCTC ((((.((....)).))))	50.2 °C	-150 kJ/mol
GCAATCGAAAGATGCTGC ((((((....)))..)))	51.1 °C	-118 kJ/mol
GTAAGCGGAAACGCTTGC (.(((((....))))).)	54.1 °C	-95.1 kJ/mol
GCCAAAGGAAACTCTGGC ((((.((....)).))))	35.4 °C	-136 kJ/mol
GTGTGCGGAAACGTACGC (.((.((....)).)).)	48 °C	-114 kJ/mol
GCAAGCGGAAACGCTCAC (..((((....))))..)	30.5 °C	-38.4 kJ/mol
GGCCCTTCGAAAGAAGCC (((..(((....))))))	27.3 °C	-52.6 kJ/mol
CGGGGACGGAAACGTCCG (((..(((....))))))	50.2 °C	-33.1 kJ/mol
GAGACTGGAAACGGTCTC (((((.(....).)))))	49.9 °C	-193 kJ/mol
